Experimental data taken from ChEMBL document CHEMBL4350963, “Discovery and Lead-Optimization of 4,5-Dihydropyrazoles as Mono-Kinase Selective, Orally Bioavailable and Efficacious Inhibitors of Receptor Interacting Protein 1 (RIP1) Kinase” (J Med Chem, 2019).
Converted amounts (≈) assume the structure as drawn.

Legend:
[1] = Chromatographic hydrophobicity index, log D of the compound at pH 7.4 by reverse-phase HPLC analysis; type: physicochemical; settings: buffer
How it was run: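 Log D at pH 7.4 was calculated from the retention time on a fast-gradient reverse-phase HPLC run.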

[2] = Drug metabolism in rat blood assessed as hydroxylation; type: ADME, tissue-based
[3] = Drug metabolism in rat urine assessed as hydroxylation; type: ADME
[4] = Drug metabolism in rat bile assessed as hydroxylation; type: ADME, tissue-based
[5] = Drug exposure in rat at 2 mg/kg, po; type: ADME, organism-based; settings: in vivo, BLD = below limit of detection
How it was run: (§1)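 Rat pharmacokinetics: the iv arm was dosed at 1 mg/kg in 5% DMSO/20% Cavitron aqueous solution. The oral arm was dosed at 2 mg/kg in 5% DMSO/6% Cavitron aqueous solution. Bioavailability was calculated non-crossover, from average exposures in separate oral and iv studies.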

[6] = Lipophilicity, log P of the compound; type: physicochemical; settings: octanol/water
[7] = Volume of distribution at steady state in rat at 1 mg/kg, iv; type: ADME, organism-based; settings: in vivo, read-out: Vdss
[8] = AUC (0 to infinity) in rat at 1 mg/kg, iv; type: ADME, organism-based; design: dose 1 mg/kg, time infinity, route intravenous; settings: in vivo; how it was run: as §1
[9] = Volume of distribution at steady state in mouse at 2 mg/kg, iv; type: ADME, organism-based; settings: in vivo, read-out: Vdss
[10] = Cmax in mouse at 30 mg/kg, po; type: ADME, organism-based; design: dose 30 mg/kg, route oral; settings: in vivo
How it was run: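 Mouse pharmacokinetics: the iv arm received 2 mg/kg in 5% DMSO/20% Cavitron aqueous solution. The oral arm received 30 mg/kg as a suspension in 1% aqueous methylcellulose.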

[11] = Tmax in minipig at 2 mg/kg, po; type: ADME, organism-based, Sus scrofa; settings: pig, in vivo
[12] = Oral bioavailability in rat at 2 mg/kg; type: ADME, organism-based; settings: in vivo
[13] = Cmax in minipig at 2 mg/kg, po; type: ADME, organism-based, Sus scrofa; design: dose 2 mg/kg, route oral; settings: pig, in vivo
[14] = AUC (0 to infinity) in minipig at 1 mg/kg, iv; type: ADME, organism-based, Sus scrofa; design: dose 1 mg/kg, route intravenous, time infinity; settings: pig, in vivo
[15] = Solubility of the compound in fasted state simulated intestinal fluid measured after 4 hrs; type: physicochemical
[16] = Oral bioavailability in minipig at 2 mg/kg; type: ADME, organism-based, Sus scrofa; settings: pig, in vivo
[17] = Volume of distribution at steady state in monkey at 1 mg/kg, iv; type: ADME, organism-based, Macaca mulatta; settings: rhesus monkey, in vivo, read-out: Vdss
[18] = AUC (0 to infinity) in monkey at 1 mg/kg, iv; type: ADME, organism-based, Macaca mulatta; design: dose 1 mg/kg, time infinity, route intravenous; settings: rhesus monkey, in vivo
[19] = Tmax in rat at 2 mg/kg, po; type: ADME, organism-based; settings: in vivo
[20] = Tmax in mouse at 30 mg/kg, po; type: ADME, organism-based; settings: in vivo
[21] = Tmax in monkey at 2 mg/kg, po; type: ADME, organism-based, Macaca mulatta; settings: rhesus monkey, in vivo
[22] = Cmax in monkey at 2 mg/kg, po; type: ADME, organism-based, Macaca mulatta; design: dose 2 mg/kg, route oral; settings: rhesus monkey, in vivo
[23] = Oral bioavailability in monkey at 2 mg/kg; type: ADME, organism-based, Macaca mulatta; settings: rhesus monkey, in vivo
[24] = Volume of distribution at steady state in minipig at 1 mg/kg, iv; type: ADME, organism-based, Sus scrofa; settings: pig, in vivo, read-out: Vdss
[25] = Cmax in rat at 2 mg/kg, po; type: ADME, organism-based; design: dose 2 mg/kg, route oral; settings: in vivo; how it was run: as §1
[26] = AUC (0 to infinity) in mouse at 2 mg/kg, iv; type: ADME, organism-based; design: dose 2 mg/kg, time infinity, route intravenous; settings: in vivo

| Structure (SMILES) | chromatographic logD [1] | other results |
| --- | --- | --- |
| CC(C)C(=O)N1N=CCC1c1ccccc1 (stereo not given) | 4.4 |  |
| O=C(c1ccccn1)N1N=CCC1c1ccccc1 (stereo not given) | 2.4 |  |
| CC(C)(C)C(=O)N1N=CC[C@H]1c1ccccc1 | 5.8 | Drug metabolism [2]: Metabolite_Detected; Drug metabolism [3]: Metabolite_Detected; Drug metabolism [4]: Metabolite_Detected; Drug uptake [5]: Bld; logP [6]: 5.9 |
| O=C(c1cn[nH]c1)N1CCC(C(=O)N2N=CCC2c2ccccc2)CC1 (stereo not given) | 2.1 | Vd [7]: 1.6 L/kg; AUC(0-inf) [8]: 360 ng·h/mL |
| CC(C)(C)C(=O)N1N=CCC1c1ccc(C(C)(C)C)cc1 (stereo not given) | 8 |  |
| CC(C)(C)C(=O)N1N=CCC1c1cccc(F)c1 (stereo not given) | 5.9 |  |
| CC(C)(C)C(=O)N1CCC1c1ccccc1 (stereo not given) | 5 |  |
| N#Cc1nccc(N2CCC(C(=O)N3N=CC[C@H]3c3cc(F)cc(F)c3)CC2)n1 | 5.1 |  |
| CC(C)(C)C(=O)N1N=CCC1c1ccccn1 (stereo not given) | 3.5 |  |
| CC1=NN(C(=O)C(C)(C)C)[C@H](c2ccccc2)C1 | 6.4 |  |
| Cc1nnc(N2CCC(C(=O)N3N=CC[C@H]3c3cc(F)cc(F)c3)CC2)o1 | 3.6 | Vd [9]: 1.8 L/kg; Vd [7]: 1.3 L/kg; Cmax [10]: 5410 ng/mL; AUC(0-inf) [8]: 1300 ng·h/mL; Tmax [11]: 80 min; bioavailability [12]: 130%; Cmax [13]: 576 ng/mL; AUC(0-inf) [14]: 1300 ng·h/mL; solubility at 4 h [15]: 250 µg/mL (≈ 666 µM); bioavailability [16]: 65%; Vd [17]: 1.1 L/kg; AUC(0-inf) [18]: 3100 ng·h/mL; Tmax [19]: 25 min; Tmax [20]: 30 min; Tmax [21]: 120 min; Cmax [22]: 480 ng/mL; bioavailability [23]: 40%; Vd [24]: 1.3 L/kg; Cmax [25]: 1100 ng/mL; AUC(0-inf) [26]: 1100 ng·h/mL |
| O=C(c1cnco1)N1CCC(C(=O)N2N=CC[C@H]2c2ccccc2)CC1 | 2.7 | Vd [7]: 2.1 L/kg; AUC(0-inf) [8]: 400 ng·h/mL |
| O=C(c1cscn1)N1CCC(C(=O)N2N=CC[C@H]2c2ccccc2)CC1 | 3 |  |
| O=C(c1cccnc1)N1N=CCC1c1ccccc1 (stereo not given) | 2.7 |  |
| CN1CCN(C(=O)C(C)(C)C)C(c2ccccc2)C1 (stereo not given) | 4.9 |  |
| CC(C)(C)C(=O)N1N=CCC1c1cccc(Cl)c1 (stereo not given) | 6.6 |  |
| N#Cc1ccc(N2CCC(C(=O)N3N=CC[C@H]3c3cc(F)cc(F)c3)CC2)nn1 | 4.8 |  |
| CC(C)(C)C(=O)N1N=CCC1c1ccc(Cl)cc1 (stereo not given) | 6.6 |  |
| CC(C)(C)C(=O)N1CCCCC1c1ccccc1 (stereo not given) | 6.7 |  |
| CC(C)(C)C(=O)N1N=CCC1C1CCCCC1 (stereo not given) | 7.3 |  |
| CC(C)(C)C(=O)N1N=CCC1c1cc(F)cc(F)c1 (stereo not given) | 6.3 |  |
| CC(C)(C)C(=O)N1N=CCC1c1ccccc1 (racemic) | 5.8 |  |

More lines, main results first:

| chromatographic logD [1] | Structure (SMILES) | other results |
| --- | --- | --- |
| 3.2 | CCC(=O)N1CCC(C(=O)N2N=CCC2c2ccccc2)CC1 (stereo not given) |  |
| 1.1 | CN1CCC(C(=O)N2N=CCC2c2ccccc2)CC1 (stereo not given) |  |
| 2.6 | O=C(c1cccnc1)N1CCC(C(=O)N2N=CCC2c2ccccc2)CC1 (stereo not given) |  |
| 3.4 | O=C(C1CCN(c2cccnn2)CC1)N1N=CC[C@H]1c1ccccc1 |  |
| 4.6 | O=C(c1ccccc1)N1N=CCC1c1ccccc1 (stereo not given) |  |
| 6.3 | O=C(C1CCN(c2ccccc2)CC1)N1N=CCC1c1ccccc1 (stereo not given) |  |
| 3.1 | O=C(c1ccccn1)N1CCC(C(=O)N2N=CCC2c2ccccc2)CC1 (stereo not given) |  |
| 2.4 | O=C(c1cc[nH]n1)N1CCC(C(=O)N2N=CCC2c2ccccc2)CC1 (stereo not given) |  |
| 2.9 | O=C(c1cocn1)N1CCC(C(=O)N2N=CCC2c2ccccc2)CC1 (stereo not given) | Vd [7]: 0.98 L/kg; AUC(0-inf) [8]: 290 ng·h/mL |
| 4.4 | O=C(c1ccccc1)N1CCC(C(=O)N2N=CCC2c2ccccc2)CC1 (stereo not given) |  |
| 6.3 | O=C(C1CCN(c2ccccc2)CC1)N1N=CC[C@H]1c1ccccc1 |  |
| 2.5 | CC(=O)N1CCC(C(=O)N2N=CCC2c2ccccc2)CC1 (racemic) |  |
